From ChEMBL document CHEMBL1137676, “Nitroimidazolyl-1,3,4-thiadiazole-based anti-leishmanial agents: synthesis and in vitro biological evaluation” (Eur J Med Chem, 2009) come the findings set out here.

The source made the active and inactive calls. No cut-off for these calls is given here.

Data set [1] deals with Leishmania major. The data set is described as follows: Antileishmanial activity against amastigote form of Leishmania major MRHO/IR/75/ER in mouse peritoneal macrophages assessed as decrease in macrophage infectivity after 24 hrs. It counts as functional, organism-based. A digest of the protocol:
(§1)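 Mouse peritoneal macrophages were seeded on glass coverslips at 1 × 10⁶ per well, and non-adherent cells were washed off after 1 h. Stationary-phase promastigotes were added at 3 per macrophage for 2 h at 37 °C in CO₂, then unbound parasites were washed away. Cells got drug-containing medium for 24 h and were then methanol-fixed and Giemsa-stained, counting 60 cells per well. Infectivity index = % infected macrophages × mean amastigotes per infected cell. Two sets of experiments were run.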

Data set [2] concerns Leishmania major. Description: Antileishmanial activity against amastigote form of Leishmania major MRHO/IR/75/ER in mouse peritoneal macrophages assessed as decrease in infectivity index after 24 hrs. In kind it is functional, organism-based. A digest of the protocol: as §1
Data set [3] deals with Leishmania major. The data set is described as follows: Antileishmanial activity against promastigote form of Leishmania major MRHO/IR/75/ER after 24 hrs by MTT assay. In kind it is functional, organism-based. A digest of the protocol:
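Early-log promastigotes (2 × 10⁶/mL) were incubated with serial drug dilutions for 24 h at 25 °C in phenol red-free RPMI 1640 with 10% FBS, 2 mM glutamine and antibiotics, pH ~7.2. MTT at 0.5 mg/mL was added for 4 h at 37 °C, formazan was dissolved in DMSO and read at 492 nm. Controls received medium plus DMSO. IC₅₀ came from linear regression over ≥2 independent triplicate experiments, given as mean ± SD.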
For orientation: Tetrazolium assays rely on reduction of a dye to a coloured formazan, in cell work by metabolically active cells.

For data set [4], the system named is Leishmania major. The data set is described as follows: Antileishmanial activity against amastigote form of Leishmania major MRHO/IR/75/ER in mouse peritoneal macrophages assessed as decrease in number of amastigotes per macrophage after 24 hrs. In kind it is functional, organism-based. In short, it runs like this:
as §1

Data set [5] in a line: Cytotoxicity against mouse peritoneal macrophages assessed as cell viability after 24 hrs by MTT assay. In kind it is cell-based. Further details: concentration or dose not given beside the values. The following applies: peritoneal macrophage cell. A digest of the protocol:
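Mouse peritoneal macrophages were plated at 2 × 10⁵ cells/well. After adherence, the medium was replaced with compound-containing medium for 24 h at 37 °C, 5% CO₂, with medium-plus-DMSO controls. Viability was read by MTT colorimetric assay.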

[6] abbreviates: Leishmania major, MRHO/IR/75/ER, 24 h.

A word on the IC50: it is the midpoint of a concentration-inhibition curve. On to `Cn1c([N+](=O)[O-])cnc1-c1nnc(N2CCN(C(=O)c3ccc(Cl)s3)CC2)s1`, for which the result with Leishmania major [1], in the data set with Leishmania major [2] and with Leishmania major [4] was Active. Besides, in the data set on Leishmania major [3] (setting [6]), half-maximal inhibition (IC50) required 9.35 µM. Besides, the Activity result in data set [5] was “Non-toxic”.

In the case of `Cn1c([N+](=O)[O-])cnc1-c1nnc(N2CCN(C(=O)c3cccs3)CC2)s1`, the concentration for half-maximal inhibition (IC50) in the data set with Leishmania major [3] (setting [6]) stood at 25.6 µM. Further, the Activity result in data set [5] is “Non-toxic”.

MEGLUMINE ANTIMONATE gave a half-inhibitory concentration (IC50) in the data set on Leishmania major [3] of 82 µM. For the same molecule, the Activity in data set [5] is 40%.

As for `Cn1c([N+](=O)[O-])cnc1-c1nnc(N2CCN(C(=O)c3ccccc3)CC2)s1`, the result in the data set with Leishmania major [1], in the data set on Leishmania major [2] and with Leishmania major [4] was Active. The molecule also registered an IC50 with Leishmania major [3] (setting [6]) of 10.4 µM. Also, the Activity entry in data set [5] is given as “Non-toxic”.

`Cn1c([N+](=O)[O-])cnc1-c1nnc(N2CCN(C(=O)c3ccc(Cl)cc3)CC2)s1` registered an IC50 in the data set on Leishmania major [3] (setting [6]) of 42.9 µM. For the same molecule, the Activity entry in data set [5] is “Non-toxic”.

`Cn1c([N+](=O)[O-])cnc1-c1nnc(N2CCN(C(=O)c3ccccc3Cl)CC2)s1` registered an IC50 in the data set on Leishmania major [3] (setting [6]) of 20.3 µM. Further, the Activity entry in data set [5] is on record as “Non-toxic”.

Turning to `Cn1c([N+](=O)[O-])cnc1-c1nnc(N2CCN(C(=O)c3cccc(Cl)c3)CC2)s1`, in the data set on Leishmania major [3] (setting [6]), half-maximal inhibition (IC50) required 17.9 µM. In data set [5], the Activity entry was “Non-toxic”.

For `Cn1c([N+](=O)[O-])cnc1-c1nnc(N2CCN(C(=O)c3ccc(Br)s3)CC2)s1`, the IC50 in the data set with Leishmania major [3] (setting [6]) came out at 16 µM. The Activity result in data set [5] is recorded as “Non-toxic”.
